B1: tRNA (parent)
chain: GUUCCGUUGGCGUAAUGGUAACGCGUCUCCCUCCUAAGGAGAAGACUGCGGGUUCGAGUCCCGUACGGAACG

Drawing on the RNAGym collection of RNA variant scans (doi:10.1126/science.aae0568), this text covers yeast fitness for 167 variants.

Variants at the floor of the assay were thinned out.

Variants of B1 are the subject of the series. Kind of series: yeast fitness relative to wild type (ratio to wild type); higher = fitter; tRNA-Arg(CCU), competitive growth, 37 C, YPD. In short, it runs like this:
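Genotype frequency changes were the basis for Darwinian fitness relative to wild type. The frequencies came from 100-nucleotide paired-end sequencing of gene amplicons from the start population and each end population of pooled yeast strains with tRNA-Arg(CCU) gene variants at the native locus. Competition ran in YPD at 37°C for 24 hours in six replicates, genotypes needed ≥ 100 starting reads, and estimates < 0.5 were set to 0.5.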
For the variant C11U A20U G39A A65C, the yeast fitness stood at 0.533.

In the case of C11G U13G G63A, the yeast fitness is not above 0.5.

Consider C11U A14C G17A G23A C29G A42C G56A C62U, for which the yeast fitness is not above 0.5.

In the case of C11U A43U A45C G67C, the yeast fitness is not above 0.5.

With C11U A15U A57G A69C, the yeast fitness was not above 0.5.

For the variant C11U A14G U19A, the yeast fitness came out at 0.658.

C11G U16A C22U U28A C31A A42C A45U G51A U64A: the yeast fitness is not above 0.5.

Turning to C11U A37C, the yeast fitness worked out at 0.724.

For the variant C11U A37U, the yeast fitness amounted to 0.808.

Regarding C11G U19C G58C, the yeast fitness is not above 0.5.

Turning to C11U A15G A21G C34U G44A C61A A70C, the yeast fitness was not above 0.5.

Take C11G G38C G58C U64A: the yeast fitness was not above 0.5.

C11U A15G G18A C31A A36G C61G: the yeast fitness amounted to 0.513.

Consider C11U A15G C27G C46U, for which the yeast fitness came to 0.548.

Regarding C11G U32G C33U A37U A65G, the yeast fitness was determined as 0.627.

For C11U A21U C66U, the yeast fitness was 0.816.

In the case of C11U A15G A65G, the yeast fitness came out at 0.766.

In the case of C11U A40G A43C G56A, the yeast fitness was found to be 0.578.

On to C11U A45G C46G U47A C62G A65C, for which the yeast fitness came out at 0.533.

With C11U A21U A45U, the yeast fitness was 1.15.

With C11U A20U C24U C29A U32C A70G, the yeast fitness is not above 0.5.

Turning to C11G G41A, the yeast fitness turned out to be 0.586.

C11G U26A C31A G44C C62A: the yeast fitness was not above 0.5.

As for C11U A45G, the yeast fitness was determined as 0.96.

As to C11G U32C A40U, the yeast fitness came to 0.662.

Turning to C11U A21C C22A C66A, the yeast fitness was not above 0.5.

As for C11G G23C A36U G44C C62A, the yeast fitness was not above 0.5.

Turning to C11U A21C A42G A69C, the yeast fitness is not above 0.5.

Take C11G U64C: the yeast fitness was found to be 0.567.

For C11G U64A, the yeast fitness stood at 0.623.

Take C11G G25A C30U A37C C46U: the yeast fitness is 0.568.

For the variant C11U A21C A70G, the yeast fitness is not above 0.5.

On to C11U A45U A65C, for which the yeast fitness turned out to be 0.733.

For the variant C11G U32G A57C C62U C66U, the yeast fitness was 0.556.

On to C11U A42C G48A, for which the yeast fitness is 0.566.

C11G U53A C55U G56C: the yeast fitness was not above 0.5.

As to C11U A40G G67C A69U, the yeast fitness is 0.574.

Turning to C11U A15U C60U G67C, the yeast fitness was not above 0.5.

On to C11G G58C, for which the yeast fitness amounted to 0.589.

In the case of C11U A40U C46U C60G, the yeast fitness came out at 0.589.

Take C11U A20U C22A: the yeast fitness was not above 0.5.

As to C11U A21G C24A, the yeast fitness worked out at 0.529.

Turning to C11G U32A G68A, the yeast fitness worked out at 0.746.

Consider C11U A21U A69G, for which the yeast fitness is 0.712.

On to C11U A37C A45C, for which the yeast fitness is 0.576.

Take C11U A21C A42C G44A U54A C62U: the yeast fitness is not above 0.5.

On to C11U A36C U64A A70C, for which the yeast fitness is not above 0.5.

Turning to C11G G48A A65U, the yeast fitness came out at 0.525.

Regarding C11U A15C C29U A37G, the yeast fitness is 0.535.

C11G G68A A69G: the yeast fitness is not above 0.5.

Take C11G U28C G67C: the yeast fitness was not above 0.5.

Turning to C11U A21G A43C, the yeast fitness is 0.649.

For the variant C11G G58A A69U, the yeast fitness came out at 0.571.

For the variant C11G U28A G39A G48A G58C, the yeast fitness came out at 0.543.

Consider C11G U28A G39A G48A G67C, for which the yeast fitness was not above 0.5.

As to C11U A14G A21C C29U A37G C55U, the yeast fitness was not above 0.5.

Consider C11G G52C G67C, for which the yeast fitness was not above 0.5.

For the variant C11U A15G C27G C60U C62G C66G, the yeast fitness is not above 0.5.

Turning to C11U A37C U47C, the yeast fitness was found to be 0.706.

On to C11U A37G C49U A69C, for which the yeast fitness was not above 0.5.

C11U A37C C49U: the yeast fitness is not above 0.5.

On to C11G G41A A70G, for which the yeast fitness was not above 0.5.

For the variant C11G U13C A14G G17A G48C C62U C66G A70G, the yeast fitness was not above 0.5.

Regarding C11U A43C G48C U64C, the yeast fitness was not above 0.5.

As for C11G G18U C22U C33U A43G, the yeast fitness was not above 0.5.

As for C11G U16A C30A A69C, the yeast fitness was not above 0.5.

Turning to C11G U16A A70U, the yeast fitness amounted to 0.553.

As to C11U A15G U32A, the yeast fitness is not above 0.5.

As for C11G G50A C66G, the yeast fitness is not above 0.5.

As for C11G G25C G48C G51C C66A, the yeast fitness is not above 0.5.

As to C11U A40U A69C, the yeast fitness was determined as 0.646.

Take C11G G51C A65G: the yeast fitness was 0.616.

Turning to C11U A42U C60A A65U, the yeast fitness came to 0.553.

Regarding C11G U32C C60G, the yeast fitness is not above 0.5.

Regarding C11U A15C G44A A65U, the yeast fitness was not above 0.5.

For C11G U16A C22U G51C C60U G67A, the yeast fitness was not above 0.5.

As for C11G U28A C31G G38A C49A A69G, the yeast fitness came to 0.559.

C11G G39C U47C: the yeast fitness was not above 0.5.

Consider C11U A14U C34U A57G, for which the yeast fitness was not above 0.5.

As to C11G U28C A36G A43C, the yeast fitness was not above 0.5.

Turning to C11U A43C G56A, the yeast fitness was found to be 0.692.

As for C11U A15C C27A G68A, the yeast fitness was not above 0.5.

In the case of C11U A21C U35A A42U C46G, the yeast fitness is not above 0.5.

On to C11U A15G, for which the yeast fitness was 1.01.

Turning to C11G U32G A69C A70U, the yeast fitness is not above 0.5.

Consider C11G U47A G67A, for which the yeast fitness stood at 0.548.

For the variant C11U A14C C29U C30G A40G C49A, the yeast fitness is not above 0.5.

On to C11U A40U C66G, for which the yeast fitness was not above 0.5.

In the case of C11G G23A C46A G68U, the yeast fitness is 0.566.

Take C11U A36C A65C C66U: the yeast fitness came to 0.558.

On to C11U A14G C31A C55U G68A, for which the yeast fitness is not above 0.5.

Regarding C11U A43U C62A, the yeast fitness was 0.605.

With C11U A15C A65C A70U, the yeast fitness is not above 0.5.

For the variant C11U A15U U35G G44C A69G, the yeast fitness is 0.774.

C11U A20C C29G G56C G58A: the yeast fitness stood at 0.693.

In the case of C11G U32G A45G C49U A70U, the yeast fitness is not above 0.5.

In the case of C11G U16A A21U G23C, the yeast fitness amounted to 0.665.

As to C11G U26A U35A, the yeast fitness is not above 0.5.

On to C11G U19C C34G C60A G67C, for which the yeast fitness was not above 0.5.

As to C11U A21G C55U, the yeast fitness was 0.593.

With C11U A21C C27U A42G A69C A70G, the yeast fitness was not above 0.5.

Consider C11U A36G A45C, for which the yeast fitness was determined as 0.807.

Turning to C11G U13G A65C, the yeast fitness is not above 0.5.

As to C11G U28A C66U A70U, the yeast fitness was not above 0.5.

As to C11U A15C C27G A70G, the yeast fitness was not above 0.5.

In the case of C11U A45C G51A, the yeast fitness stood at 0.611.

C11U A43U A70G: the yeast fitness came to 0.738.

Consider C11U A21U G41A A57C, for which the yeast fitness is not above 0.5.

As for C11G U35C C46U C61U, the yeast fitness is not above 0.5.

As to C11U A14G U35C A70U, the yeast fitness is not above 0.5.

C11U A42U C66A: the yeast fitness was determined as 0.51.

As to C11G G38A G58A C60U, the yeast fitness is not above 0.5.

Turning to C11G G41A G67U G68C, the yeast fitness is 0.569.

Regarding C11G U19A A21G C27U G39C C60A, the yeast fitness was not above 0.5.

On to C11G G23C A36U G44C, for which the yeast fitness is 0.748.

As for C11G G38A, the yeast fitness was determined as 0.63.

C11G U16A G67A: the yeast fitness stood at 0.536.

Consider C11G G25A U35C A36U, for which the yeast fitness is not above 0.5.

Consider C11U A36G U53C, for which the yeast fitness came to 0.538.

For C11U A14C G63C, the yeast fitness was not above 0.5.

Turning to C11U A21U U54A A70G, the yeast fitness was not above 0.5.

For the variant C11U A21U U35A A36U, the yeast fitness was not above 0.5.

For C11U A37G U54A U59G, the yeast fitness is not above 0.5.

As to C11G G38A C66U, the yeast fitness was not above 0.5.

With C11U A43G A57C, the yeast fitness is not above 0.5.

With C11G U16A U28C C29U G39A U59G U64A, the yeast fitness was not above 0.5.

With C11G U59A C61A, the yeast fitness is not above 0.5.

With C11U A15U C27U C60G, the yeast fitness amounted to 0.563.

As for C11G U53C, the yeast fitness turned out to be 0.584.

For C11U A20U C24U C29A C49U A70G, the yeast fitness is not above 0.5.

For C11G G23A G38A G39C G50A G56C, the yeast fitness came out at 0.613.

In the case of C11U A20U C30A G38A G51A U54A, the yeast fitness was not above 0.5.

As for C11U A43G, the yeast fitness turned out to be 0.945.

Consider C11U A14U C24G G44A C49U, for which the yeast fitness was not above 0.5.

C11U A15G A69U: the yeast fitness came out at 0.765.

On to C11U A21C C22G, for which the yeast fitness was 0.657.

As to C11G U54A, the yeast fitness was not above 0.5.

Regarding C11U A36G A43C, the yeast fitness is 0.546.

Take C11U A42U A43G C61A: the yeast fitness is not above 0.5.

With C11U A20G C24G G63C, the yeast fitness was not above 0.5.

For the variant C11U A14U C24G A42G, the yeast fitness is 0.54.

Turning to C11U A14G C27G C31U, the yeast fitness came to 0.618.

As for C11U A14U G18A C31U C46G U47A A65C, the yeast fitness was not above 0.5.

Consider C11G U19A C22G U59A, for which the yeast fitness was not above 0.5.

C11U A14C C27G C46G A65G: the yeast fitness was 0.52.

Turning to C11U A20C A69C, the yeast fitness was 0.627.

Take C11U A14C C29G C30G A36U A40U: the yeast fitness worked out at 0.591.

C11U A15C G44C C46A: the yeast fitness is not above 0.5.

On to C11U A21U G41A C61A, for which the yeast fitness is not above 0.5.

Turning to C11G U16A C49A, the yeast fitness is not above 0.5.

Regarding C11U A14G C24G C27U G41A A42C, the yeast fitness was not above 0.5.

In the case of C11U A21U C61A A70U, the yeast fitness was not above 0.5.

As to C11U A21G C24A G52A C60A A69G, the yeast fitness was 0.523.

Consider C11U A21U A42G C60A, for which the yeast fitness was not above 0.5.

Turning to C11U A36G C60G A70C, the yeast fitness was not above 0.5.

Regarding C11G U16G G38C, the yeast fitness was 0.577.

For C11U A45U A57C G58A, the yeast fitness turned out to be 0.61.

With C11U A20U A65C, the yeast fitness was not above 0.5.

In the case of C11U A20U G39C U54G, the yeast fitness was not above 0.5.

For the variant C11U A15G G23A C60A C61U G63C C66U, the yeast fitness is not above 0.5.

Regarding C11U A20G, the yeast fitness turned out to be 0.957.

For the variant C11U A20C, the yeast fitness is 0.777.

As to C11U A21C A42G C61U, the yeast fitness is not above 0.5.

As for C11U A21U G50C U64C, the yeast fitness came to 0.597.

Turning to C11G U16A C29U A69C, the yeast fitness is 0.538.

Take C11U A36U A37C A42U G63C: the yeast fitness was not above 0.5.

Take C11U A40C A43U U53A: the yeast fitness was not above 0.5.
